# The entries come from a sample that favours hits as a whole.
# INS promoter act: TRM-6 insulin promoter activation. TRM-6 cells (human fetal islet line), insulin promoter eGFP reporter, imaging; plate-scaled: unstimulated 0, stimulated control 100. actives 0.81% (n = 130,000). activation, % at 2 µM;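 active means activation at 2 µM above a set limit, confirmed on inspection of the cell images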;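 further: share of cells whose green reporter signal exceeds an intensity cutoff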
#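 Material: TRM-6 insulin promoter–eGFP reporter cells. Buffer or medium: Low-glucose (5.5 mM) medium with tamoxifen. Probe or stimulus: tamoxifen at 0.75 µM added at seeding for reporter induction. Times: tamoxifen pre-incubation 15 h overnight, then compound exposure 48 h at 37 °C. Detection: high-content imaging of fixed cells with Hoechst nuclear stain.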
# * = called active by the depositor.
SMILES,INS promoter act
NNC(=O)[C@H]1C[C@@H]1c1ccccc1,7
COc1cc2c(cc1NC(=O)CCCN1C(=O)CCC1=O)oc1ccccc12,506*
O=C(NCc1ccccc1Cl)C(=O)NCC(c1ccco1)N1CCOCC1 (stereo not given),-78
CCCCn1c(/N=C/c2ccc3c(c2)OCO3)nc2ccccc21,81*
Cn1nc(Oc2nc(N3CCOCC3)nc(N3CCOCC3)n2)ccc1=O,-9
CS(=O)(=O)N(CC(N)=O)c1cccc(Br)c1,514*
Cc1sc(NC(=O)C2CCCO2)c(C#N)c1C (stereo not given),-9
CN(C)c1ccc(/C=C/C=C2/SC(=S)N(c3ccccc3)C2=O)cc1,296*
Fc1ccc(-c2csc(=S)[nH]2)cc1,279*
COc1ccc(NC(=O)C2CCCN2C(=O)Nc2ccccc2)cc1OC (stereo not given),-7
CCOC(=O)c1c(NC(C)=O)sc2c1CCC(C=NCCCN(CC)CC)=C2Sc1ccccc1,181
Cc1ccc(NC(=O)CSCC#N)cc1,83*
O=C(N/N=C/c1ccc[nH]1)c1ccncc1,7
CCOC(=O)C(C)On1c(SC(C)C(=O)OCC)nc2ccccc2c1=O (stereo not given),76*
CCOc1ccc(C2CC(=O)n3nc(C45CC6CC(CC(C6)C4)C5)nc3S2)cc1OC (stereo not given),-7
CC(CC(=O)Nc1nncs1)c1ccccc1 (stereo not given),0
O=C(CCSc1nnc(-c2ccco2)o1)Nc1ccc(F)cc1,-73
Cn1c(=S)n(/N=C/c2ccc3c(c2)OCO3)c2ccccc21,-8
NC(=O)c1ccsc1NC(=O)Cc1ccc([N+](=O)[O-])cc1,-7
CCOC(=O)CSc1nc(C(C)(C)C)nc2ccccc12,-5
O=C(OC(C(=O)NCc1ccc2c(c1)OCO2)c1ccncc1)c1ccc(Cl)nc1 (stereo not given),5
CC(c1ccccn1)N(CCN(C)C)C(=S)Nc1cccc(F)c1 (stereo not given),10
COc1ccc(/C=C2/C(=O)N=C3SCCN32)cc1,3
c1ccc(CC(Nc2ccccn2)c2ccccc2)cc1 (stereo not given),0
CC(=O)Nc1ccc(S(=O)(=O)NCc2ccc(C(=O)NC(C)c3ccccc3)cc2)cc1 (stereo not given),7
SMILES,INS promoter act
O=S(=O)(c1ccc(F)c(F)c1F)N1CCN(C(=S)Nc2ccccc2)CC1,324*
COC(=O)C1=C(CSc2nc3ccccc3s2)NC(=O)NC1c1ccc(F)cc1 (stereo not given),0
COC(=O)Cc1ccc(O)c(N)c1,-6
COc1ccc(C2(C(=O)Nc3ccc(C(=O)O)cc3)CCOCC2)cc1,-95
O=c1c2ccccc2nc2sc3ccccc3n12,9
O=C(CSc1nnc(-c2ccc(O)cc2)n1Cc1ccco1)c1ccccc1,77*
CCN(CC)C(=O)C12CC3CC(CC(Br)(C3)C1)C2,-3
CCN(CC)S(=O)(=O)c1ccc(C(=O)OCCN2C(=O)c3cccc4c(N5CCOCC5)ccc(c34)C2=O)cc1,0
O=S(NC1CCCCC1)C12CC3CC(CC(C3)C1)C2 (stereo not given),0
S=C(NCc1ccccc1)N1CCn2cccc2C1c1cccnc1 (stereo not given),124*
CCc1nnc(NC(=O)CSc2nc(-c3ccc(OC)cc3)ns2)s1,-25
Cc1nc2c(C(=O)NCCC(C)C)c[nH]n2c(=O)c1Cc1ccccc1F,0
CCOc1ccc(NC(=O)Cn2c(=O)oc3ccccc32)cc1,-7
COc1ccc(/C=N/Nc2nonc2N)cc1OC,329
CN(C)S(=O)(=O)c1ccc(-c2csnn2)s1,6
Cc1cccc(NC(=S)N(CCN(C)C)C(C)c2ccccn2)c1 (stereo not given),-6
Cc1ccc2cc(CN(CCO)Cc3nnnn3Cc3ccc(F)cc3)c(=O)[nH]c2c1,140*
COc1ccc(-c2nc3cc(NC(=O)Cc4ccc(OC)c(OC)c4)ccc3o2)cc1,-6
COc1ccc(CCC(=O)N2CCc3ccccc32)cc1,367
COc1cc2c3nnc(-c4ccccc4)c-3cn(Cc3ccc(F)cc3)c2cc1OC,6
C=C(C)C1CC=C(C)/C(=N/NC(=O)C2CC2c2ccccc2)C1 (stereo not given),-7
Cc1nn(-c2ccccc2)c(C)c1/C=N/n1c(-c2ccc(Cl)cc2)n[nH]c1=S,0
COc1ccccc1CC(=O)Nc1cc(Cl)ccc1O,-5
CC(NC(=O)CN1CCc2ccccc21)c1ccccc1 (stereo not given),-3
COc1ccc(Nc2ccc3nnc(-c4ccc(Br)cc4)n3n2)cc1,-2
COc1cc(C(=O)NCc2nnc(SCC(=O)Nc3nccs3)o2)cc(OC)c1OC,144
CCOc1cc(C)nc(NCCc2ccc(OC)c(OC)c2)n1,-6
Cc1cc(-c2ccccc2)nn1-c1nc2c(c(=O)[nH]c(=O)n2C)n1C,-9

# Source: PubChem BioAssay (Columbia University Molecular Screening Center)
